Assays:
Type in all cases: ADME, organism-based
Details in all cases: in vivo
[1] = Clearance in Sprague-Dawley rat at 25 mg/kg, po administered as single dose by LC/MS/MS analysis
Outline: (§1)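 Male naïve Sprague–Dawley rats (n=3) received a single 25 mg kg−1 oral gavage dose in 5% ethanol/45% PEG 400/50% water. EDTA-K2 blood was sampled over 24 h post-dose. Plasma levels were measured by LC/MS/MS after acetonitrile protein precipitation, and parameters came from two-compartment analysis.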

[2] = Volume of distribution in Sprague-Dawley rat at 25 mg/kg, po administered as single dose by LC/MS/MS analysis
Outline: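 Male naïve Sprague–Dawley rats (n = 3) received a single 25 mg kg−1 dose by oral gavage in 5% ethanol/45% PEG 400/50% water. EDTA-K2 blood was sampled over 24 h. Plasma levels were measured by LC/MS/MS after acetonitrile protein precipitation, and parameters came from two-compartment analysis.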

[3] = AUC in Sprague-Dawley rat at 25 mg/kg, po administered as single dose by LC/MS/MS analysis; parameters: dose 25 mg/kg, route po; outline: as §1

## Cc1nc(-c2ccc3ccccc3c2)sc1-c1nnc(N[C@@H]2CCCC[C@H]2N)o1 (relative stereo)
[1]
  CL/F: 5.33 mL/min
[2]
  Vd: 1.64 L
[3]
  AUC: 79.2 µg·h/mL
